Our source for the Activity, IC50 and degraded values is ChEMBL document CHEMBL4257471, “Orthoester functionalized N-guanidino derivatives of 1,5-dideoxy-1,5-imino-d-xylitol as pH-responsive inhibitors of β-glucocerebrosidase” (Medchemcomm, 2017).

For data set [1], the system named is T1, Lysosomal acid glucosylceramidase (Homo sapiens), P04062 [N409S].
T1 sequence (whole entry): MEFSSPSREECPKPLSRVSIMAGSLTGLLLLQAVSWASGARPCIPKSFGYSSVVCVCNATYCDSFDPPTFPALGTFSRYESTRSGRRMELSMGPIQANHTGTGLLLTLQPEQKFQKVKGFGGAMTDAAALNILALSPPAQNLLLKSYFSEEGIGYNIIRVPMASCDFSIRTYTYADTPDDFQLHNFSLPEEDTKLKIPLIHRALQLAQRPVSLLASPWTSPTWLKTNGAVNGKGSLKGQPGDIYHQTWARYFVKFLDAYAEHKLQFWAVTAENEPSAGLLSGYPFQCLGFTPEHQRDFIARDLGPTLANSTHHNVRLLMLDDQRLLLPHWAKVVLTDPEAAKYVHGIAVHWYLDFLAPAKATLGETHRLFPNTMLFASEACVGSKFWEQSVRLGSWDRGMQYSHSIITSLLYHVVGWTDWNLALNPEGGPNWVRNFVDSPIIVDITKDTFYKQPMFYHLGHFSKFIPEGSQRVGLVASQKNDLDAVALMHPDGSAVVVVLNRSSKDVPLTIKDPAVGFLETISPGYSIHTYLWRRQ
Briefly: Chaperone activity at GBA N370S mutant in Gaucher disease patient-derived fibroblasts assessed as restoration of enzyme activity at 1 to 10000 nM after 4 days by 4-methylumbelliferyl-beta-D-glucopyranoside substrate based fluorescence assay.

Data set [2] deals with T2, Lysosomal acid glucosylceramidase (Homo sapiens, UniProt P04062).
T2 sequence (P04062 whole entry): T1 sequence (whole entry) with S409N
Briefly: Inhibition of recombinant human GBA pre-incubated for 30 mins followed by 4-methylumbelliferyl-beta-D-glucopyranoside substrate addition and measured after 10 mins using compound incubated at pH 7 buffer for 24 hrs prior to test by fluorescence assay.

The next data set concerns the target Alpha-galactosidase (Coffea arabica, UniProt Q42656). Briefly: Inhibition of green coffee beans alpha-galactosidase pre-incubated for 5 mins followed by p-nitrophenyl-alpha-D-galactopyranoside substrate addition and measured after 30 mins by spectrophotometric assay. In a few lines: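 Enzyme at 0.05 U mL⁻¹ with p-nitrophenyl-α-D-galactopyranoside, 0.7 mM final, in sodium phosphate buffer (100 mM, pH 6.8). IC50 values in μM are averages of triple independent duplicate runs.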

Another data set deals with T3, Beta-galactosidase (Bos taurus, UniProt Q58D55).
T3 sequence (Q58D55 whole entry): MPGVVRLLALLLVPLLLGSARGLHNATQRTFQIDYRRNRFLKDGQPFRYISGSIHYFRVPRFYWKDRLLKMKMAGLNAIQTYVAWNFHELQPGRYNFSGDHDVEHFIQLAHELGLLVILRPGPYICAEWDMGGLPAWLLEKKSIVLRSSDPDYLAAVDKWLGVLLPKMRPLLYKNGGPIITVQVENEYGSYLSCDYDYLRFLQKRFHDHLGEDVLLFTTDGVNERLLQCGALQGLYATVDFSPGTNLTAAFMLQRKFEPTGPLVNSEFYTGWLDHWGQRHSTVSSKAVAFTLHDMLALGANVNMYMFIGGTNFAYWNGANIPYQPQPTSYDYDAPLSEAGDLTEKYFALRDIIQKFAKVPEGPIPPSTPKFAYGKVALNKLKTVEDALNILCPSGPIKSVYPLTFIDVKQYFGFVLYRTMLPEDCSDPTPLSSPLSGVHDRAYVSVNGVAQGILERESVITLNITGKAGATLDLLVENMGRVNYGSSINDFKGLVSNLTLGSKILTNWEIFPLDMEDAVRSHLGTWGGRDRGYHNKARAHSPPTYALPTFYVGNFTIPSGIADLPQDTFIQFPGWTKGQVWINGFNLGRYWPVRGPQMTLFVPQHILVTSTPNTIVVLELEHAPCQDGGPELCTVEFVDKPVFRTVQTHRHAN
Briefly: Inhibition of bovine liver beta-galactosidase pre-incubated for 5 mins followed by p-nitrophenyl-beta-D-galactopyranoside substrate addition and measured after 30 mins by spectrophotometric assay. In a few lines: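 Enzyme at 0.05 U mL⁻¹; p-nitrophenyl-β-D-galactopyranoside substrate, 0.7 mM final, in 100 mM sodium phosphate buffer, pH 7.2. IC50 values in μM from triple independent duplicate analysis.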

Data set [3] is described as follows: Inhibition of yeast alpha-glucosidase pre-incubated for 5 mins followed by p-nitrophenyl-alpha-D-glucopyranoside substrate addition and measured after 30 mins by spectrophotometric assay. Details: species or system Saccharomyces cerevisiae. In a few lines: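 Enzyme at 0.05 U mL⁻¹; p-nitrophenyl-α-D-glucopyranoside substrate at 0.7 mM final in 100 mM sodium phosphate, pH 7.2. IC50 values in μM averaged from triple independent duplicate analysis.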

The nature of data set [4]: Inhibition of almond beta-glucosidase pre-incubated for 5 mins followed by p-nitrophenyl-beta-D-glucopyranoside substrate addition and measured after 30 mins by spectrophotometric assay. On the set-up: species or system Prunus dulcis. Summed up: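 Enzyme at 0.05 U mL⁻¹ with p-nitrophenyl-β-D-glucopyranoside, 0.7 mM final, in 100 mM sodium acetate, pH 5.0. IC50 values in μM are means of triple independent duplicate analyses.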

Data set [5] addresses T2, Lysosomal acid glucosylceramidase. Briefly: Inhibition of recombinant human GBA pre-incubated for 30 mins followed by 4-methylumbelliferyl-beta-D-glucopyranoside substrate addition and measured after 10 mins using compound incubated at pH 5.2 for 24 hrs prior to test by fluorescence assay.
The nature of data set [6]: Inhibition of Penicillium decumbens naringinase pre-incubated for 5 mins followed by p-nitrophenyl-beta-D-glucopyranoside substrate addition and measured after 30 mins by spectrophotometric assay. Summed up: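 Enzyme at 0.06 U mL⁻¹; substrate p-nitrophenyl-β-D-glucopyranoside at 0.7 mM final in 100 mM sodium acetate buffer, pH 5.0. IC50 values in μM, averaged from triple independent duplicate runs.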

The target in a further data set is T4, Galactocerebrosidase (Homo sapiens, UniProt P54803).
T4 sequence (P54803 whole entry): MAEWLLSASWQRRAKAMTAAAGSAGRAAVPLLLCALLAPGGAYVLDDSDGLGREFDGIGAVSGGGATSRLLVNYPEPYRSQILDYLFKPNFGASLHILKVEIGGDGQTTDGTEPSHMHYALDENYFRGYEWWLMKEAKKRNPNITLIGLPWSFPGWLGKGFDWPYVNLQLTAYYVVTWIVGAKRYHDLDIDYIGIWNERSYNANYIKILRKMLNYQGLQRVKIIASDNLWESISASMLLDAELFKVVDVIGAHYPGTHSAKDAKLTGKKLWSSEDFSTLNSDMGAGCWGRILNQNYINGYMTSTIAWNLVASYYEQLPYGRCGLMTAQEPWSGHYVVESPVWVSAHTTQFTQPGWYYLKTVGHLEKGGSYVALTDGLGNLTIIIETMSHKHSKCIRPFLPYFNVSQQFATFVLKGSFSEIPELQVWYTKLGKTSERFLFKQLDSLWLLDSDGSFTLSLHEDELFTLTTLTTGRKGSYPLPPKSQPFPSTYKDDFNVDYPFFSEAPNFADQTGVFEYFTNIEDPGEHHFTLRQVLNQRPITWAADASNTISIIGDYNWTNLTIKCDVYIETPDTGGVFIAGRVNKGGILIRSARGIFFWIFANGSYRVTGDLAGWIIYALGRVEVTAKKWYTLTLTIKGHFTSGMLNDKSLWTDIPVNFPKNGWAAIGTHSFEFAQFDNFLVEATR
Briefly: Inhibition of recombinant human GALC at pH 5.2 pre-incubated for 10 mins followed by 4-methylumbelliferyl-beta-D-galactopyranoside substrate addition and measured after 20 mins by fluorescence assay. Summed up: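 Human recombinant enzyme assayed with 4-methylumbelliferyl-β-D-galactopyranoside substrate. IC50 values in μM, averaged from triple independent duplicate analysis.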

Data set [7] deals with T5, Lysosomal acid glucosylceramidase (Homo sapiens), P04062 [L483P].
T5 sequence (whole entry): T1 sequence (whole entry) with S409N, L483P
Briefly: Chaperone activity at GBA L444P mutant in Gaucher disease patient-derived fibroblasts assessed as restoration of enzyme activity at 1 to 10000 nM after 4 days by 4-methylumbelliferyl-beta-D-glucopyranoside substrate based fluorescence assay.

A short description of data set [8]: Drug degradation in aqueous solution at room temperature after 6 days. The note with it: read-out: Drug degradation. It counts as physicochemical.

As usually defined, the IC50 is the midpoint of a concentration-inhibition curve.

The structures appear in SMILES notation. Where a chain is given by its changes, count along the chain named. Active and inactive are the calls of the source. The calls are words filed in the database; no cut-off is given here.

Chain of Alpha-galactosidase (Q42656 whole entry): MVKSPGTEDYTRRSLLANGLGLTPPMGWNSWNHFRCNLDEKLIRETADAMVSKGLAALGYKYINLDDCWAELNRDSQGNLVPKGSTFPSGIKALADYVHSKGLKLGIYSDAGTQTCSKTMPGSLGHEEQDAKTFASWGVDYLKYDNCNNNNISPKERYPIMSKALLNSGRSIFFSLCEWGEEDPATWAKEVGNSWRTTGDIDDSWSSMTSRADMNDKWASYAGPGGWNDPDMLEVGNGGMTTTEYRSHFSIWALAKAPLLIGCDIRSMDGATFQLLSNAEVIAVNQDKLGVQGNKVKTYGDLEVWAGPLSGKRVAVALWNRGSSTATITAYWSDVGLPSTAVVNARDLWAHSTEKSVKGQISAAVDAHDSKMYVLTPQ

On to `OC[C@H]1CNC[C@@H](O)[C@@H]1O`, for which the result in data set [1] was Active.
For the compound `CCCCCCCCOC1OCC(CNC(=N)N2C[C@@H](O)[C@H](O)[C@@H](O)C2)O1` (stereo partly drawn), the IC50 is 0.025 µM in [2]; above 30 µM at Alpha-galactosidase; above 30 µM against Beta-galactosidase; above 30 µM in [3]; 14.6 µM in [4]; above 30 µM in data set [5]. Moreover, the IC50 (in data set [6]; on Galactocerebrosidase) was above 30 µM in each case. The result in [1] was Active. Also, in [7], the result was inactive. Further, in [8], the degraded at 144 h is below 3%.
`CCCCOC1OCC(CNC(=N)N2C[C@@H](O)[C@H](O)[C@@H](O)C2)O1` (stereo partly drawn): the IC50 in data set [2] is 2.56 µM; against Alpha-galactosidase it was above 30 µM; against Beta-galactosidase, above 30 µM; in data set [3], above 30 µM; in data set [4], 19.2 µM; in data set [5] it was above 30 µM. For the same compound, the IC50 (in data set [6]; at Galactocerebrosidase) was above 30 µM each time. Besides, the result in data set [1] was Active. Besides, the degraded at 144 h in data set [8] was below 3%.
For `CCCCCCCCCN1C[C@H](O)[C@@H](O)[C@H](O)[C@H]1CO`, the IC50 on Alpha-galactosidase was above 30 µM; at Beta-galactosidase, above 30 µM; in data set [3] it was above 30 µM; in data set [4], above 30 µM; in data set [6], 0.085 µM; at Galactocerebrosidase it was above 30 µM.
